Consider ten compounds from ChEMBL document CHEMBL1149466, “Synthesis and pharmacochemical study of novel polyfunctional molecules combining anti-inflammatory, antioxidant, and hypocholesterolemic properties” (Bioorg Med Chem Lett, 2006).

As usually defined, the IC50 is the point on the concentration scale where inhibition reaches its midpoint. What is called inhibition in vivo is the drop in the measured response relative to a control, in per cent. As usually defined, the Inhibition is the change of the read-out against control, counted positive when it falls. As a reminder, the inhibition is how much of the control response was suppressed.

Calls of active or inactive are those of the source. No cut-off for these calls is given here.

Series [1] has as its system Radical scavenging activity. Put plainly: DPPH radical scavenging activity at 0.05 mM. It counts as functional. A digest of the protocol:
(§1)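 Radical scavenging measured as % interaction with stable free radical DPPH (0.2 mM) after 30 min incubation, compounds at 0.2, 0.1 and 0.05 mM.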
Background: DPPH is a stable violet radical that fades when it is reduced.

For series [2], the target named is T1, Seed linoleate 13S-lipoxygenase-1 (Glycine max, UniProt P08170).
T1 sequence (P08170 whole entry): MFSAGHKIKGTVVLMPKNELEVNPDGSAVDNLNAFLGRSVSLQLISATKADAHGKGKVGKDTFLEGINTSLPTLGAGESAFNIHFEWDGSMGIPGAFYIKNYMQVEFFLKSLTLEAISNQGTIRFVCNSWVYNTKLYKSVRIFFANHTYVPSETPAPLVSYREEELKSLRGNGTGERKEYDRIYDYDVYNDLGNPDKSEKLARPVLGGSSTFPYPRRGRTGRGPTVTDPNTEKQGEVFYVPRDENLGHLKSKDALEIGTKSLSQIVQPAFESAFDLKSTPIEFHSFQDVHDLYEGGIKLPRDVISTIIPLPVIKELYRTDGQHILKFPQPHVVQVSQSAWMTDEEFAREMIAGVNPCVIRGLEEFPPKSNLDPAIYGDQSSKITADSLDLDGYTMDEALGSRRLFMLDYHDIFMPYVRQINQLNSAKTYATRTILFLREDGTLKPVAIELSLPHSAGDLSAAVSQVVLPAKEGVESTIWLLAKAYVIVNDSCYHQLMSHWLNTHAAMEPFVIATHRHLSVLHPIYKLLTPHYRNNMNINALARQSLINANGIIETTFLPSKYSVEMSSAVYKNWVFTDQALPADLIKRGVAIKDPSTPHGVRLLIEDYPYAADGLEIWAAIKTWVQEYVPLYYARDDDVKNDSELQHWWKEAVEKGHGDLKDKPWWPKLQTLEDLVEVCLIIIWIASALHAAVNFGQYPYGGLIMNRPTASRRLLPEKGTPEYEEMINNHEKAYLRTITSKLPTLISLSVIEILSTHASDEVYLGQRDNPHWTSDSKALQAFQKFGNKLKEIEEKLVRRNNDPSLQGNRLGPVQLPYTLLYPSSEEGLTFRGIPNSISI
Put plainly: Inhibition of soybean lipoxygenase. It counts as functional. A digest of the protocol:
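Soybean lipoxygenase, 220 U/ml, with sodium linoleate (100 μM) substrate, pH 9, 28 °C, 5 min; IC50 determined.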

Series [3] concerns Rattus norvegicus. Put plainly: Gastrointestinal toxicity in rat at 1350 umol/kg, sc. The class given is organism-based. Conditions: in vivo. The method, boiled down:
(§2)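 Female rats dosed sc once daily for four days. Mortality, perforating GI ulcer incidence, melena defecation and body weight loss recorded 24 h after last dose.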

Series [4] concerns Rattus norvegicus. Put plainly: Anti-inflammatory activity against paw edema induced by carrageenan in fischer rat at 300 umol/kg, ip. The class given is functional. The method, boiled down:
(§3)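 Carrageenan paw edema in rats; compounds given ip at 300 µmol/kg. Read-out % paw weight increase versus controls, converted to % edema inhibition; mean of 4-9 rats from two independent experiments, Student's t test.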

Series [5] concerns Rattus norvegicus. Put plainly: Inhibition of arthritis in rat at 300-600 umol/kg, id. The class given is functional. A digest of the protocol:
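Arthritis induced in rats by id injection of complete Freund's adjuvant; compounds dosed 300-600 µmol/kg for 14 days, arthritic score assessed day 15 post adjuvant, % inhibition versus controls; mean of 4-6 rats, Student's t test.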

Series [6] relates to Rattus norvegicus. Put plainly: Increase in paw weight in Fischer rats at 300 umol/kg, ip. The class given is functional. The method, boiled down:
as §3

Series [7] deals with Radical scavenging activity. Put plainly: DPPH radical scavenging activity at 0.2 mM. The class given is functional. A digest of the protocol:
as §1

For series [8], the system named is Radical scavenging activity. Put plainly: DPPH radical scavenging activity at 0.1 mM. It counts as functional. The method, boiled down:
as §1

For series [9], the system named is Radical scavenging activity. Put plainly: Inhibition of lipid peroxidation of rat hepatic microsomal membrane lipids. It counts as functional, Liver.
The subject of series [10] is Rattus norvegicus. Put plainly: Decrease in triglyceride level in rat at 56 umol/kg, ip. More on the design: scale not given: the % may be the effect or the level left. Conditions: route intraperitoneal.
Series [11] has as its system Rattus norvegicus. Put plainly: Decrease in total cholesterol level in rat at 56 umol/kg, ip. Conditions: route intraperitoneal. More on the design: scale not given: the % may be the effect or the level left.
In series [12] the test system is Rattus norvegicus. Put plainly: Decrease in LDL cholesterol level in rat at 56 umol/kg, ip. Also noted: scale not given: the % may be the effect or the level left. Conditions: route intraperitoneal.
The test system of series [13] is Radical scavenging activity. Put plainly: Inhibition of lipid peroxidation of rat hepatic microsomal membrane lipids at 1 mM. Conditions: Liver.
For series [14], the system named is Rattus norvegicus. Put plainly: Decrease in LDL cholesterol level in rat at 200 umol/kg, ip. More on the design: scale not given: the % may be the effect or the level left. Conditions: route intraperitoneal.
Series [15] has as its system Rattus norvegicus. Put plainly: Decrease in total cholesterol level in rat at 200 umol/kg, ip. Also noted: scale not given: the % may be the effect or the level left. Conditions: route intraperitoneal.
The subject of series [16] is Rattus norvegicus. Put plainly: Gastrointestinal toxicity in rat at 84 umol/kg, sc. It counts as organism-based. Conditions: in vivo. The method, boiled down: as §2
Series [17] deals with Rattus norvegicus. Put plainly: Decrease in triglyceride level in rat at 200 umol/kg, ip. More on the design: scale not given: the % may be the effect or the level left. Conditions: route intraperitoneal.

As to `COc1ccc2cc(C(C)C(=O)N3CCCC3C(=O)NCCS)ccc2c1` (stereo unspecified), the Activity in series [1] was 28.8%; in the series on Rattus norvegicus [3], “Non-toxic”; with Rattus norvegicus [6], 42.9%; in series [7], 78.9%; in [8], 56.3%. In series [2], this compound came in with an IC50 of 35 µM. The compound also displayed an inhibition in vivo at 300 µmol/kg in the series on Rattus norvegicus [4] of 26.7%. The Inhibition with Rattus norvegicus [5] is given as 51.6%.

On to `COc1ccc2cc([C@H](C)C(=O)O)ccc2c1` [NAPROXEN], for which the Activity entry in the series on Rattus norvegicus [3] is recorded as “Toxic”; with Rattus norvegicus [6], 28.7%. The compound further returned an inhibition in vivo at 300 µmol/kg in the series with Rattus norvegicus [4] of 51%.

With `CCOC(=O)C(CS)NC(=O)C1CCCN1C(=O)C(C)c1ccc2cc(OC)ccc2c1` (stereo unspecified), the Activity in series [1] is 32.1%; with Rattus norvegicus [3] it was “Non-toxic”; in the series with Rattus norvegicus [6], 44.6%; in the series with Rattus norvegicus [10] it was 68.7%; with Rattus norvegicus [11], 58%; in series [7] it was 86.3%. In addition, the Activity is 61.9% in series [8] and 55% with Rattus norvegicus [12]. Besides, the concentration for half-maximal inhibition (IC50) in [9] is 320 µM; in series [2], 48 µM. Also, the inhibition in vivo at 300 µmol/kg with Rattus norvegicus [4] worked out at 23.7%. The same compound came in with an Inhibition with Rattus norvegicus [5] of 100%.

The compound `CCOC(=O)[C@@H](N)CS` returned an inhibition in [13] of 49%.

Take `CCOC(=O)C(CS)NC(=O)C1CCCN1C(=O)Cc1c(C)n(C(=O)c2ccc(Cl)cc2)c2ccc(OC)cc12` (stereo unspecified): the Activity was 31.1% in series [1]; 48.4% with Rattus norvegicus [14]; 78% in the series on Rattus norvegicus [15]; “Non-toxic” with Rattus norvegicus [16]; 50.1% in the series on Rattus norvegicus [6]; 55.7% in the series on Rattus norvegicus [17]. For the same compound, the Activity in [7] worked out at 69.7%; in series [8], 44.2%. Moreover, the half-inhibitory concentration (IC50) in series [9] came out at 390 µM; in series [2], 200 µM. Moreover, the inhibition in vivo at 300 µmol/kg in the series with Rattus norvegicus [4] came to 14.3%. In addition, the Inhibition with Rattus norvegicus [5] is given as 77.4%.

Consider `CCOC(=O)C(CS)NC(=O)C1CCCCN1C(=O)C(C)c1ccc2cc(OC)ccc2c1` (stereo unspecified), for which the Activity in [1] amounted to 23.5%; in the series with Rattus norvegicus [6], 34.9%; with Rattus norvegicus [10], 21.3%; with Rattus norvegicus [11], 40%; in [7], 76.7%; in [8], 46%. This compound also showed an Activity with Rattus norvegicus [12] of 52%. Besides, in [9], the IC50 was 122 µM. In the series on Rattus norvegicus [4], this compound showed an inhibition in vivo at 300 µmol/kg of 50.7%.

For the compound `NCCS`, the inhibition in series [13] was 37%.

In turn, `COc1ccc2c(c1)c(CC(=O)O)c(C)n2C(=O)c1ccc(Cl)cc1` [INDOMETHACIN] gave an inhibition in vivo at 300 µmol/kg in the series with Rattus norvegicus [4] of 53.9%. Besides, the Activity entry with Rattus norvegicus [16] is “Toxic”; with Rattus norvegicus [6], 27%.

Turning to `COc1ccc2cc(C(C)C(=O)N3CC(O)CC3C(=O)NCCS)ccc2c1` (stereo unspecified), the Activity turned out to be 21.3% in series [1], 44.4% with Rattus norvegicus [6], 56.2% in [7] and 36.5% in [8]. In the series on Rattus norvegicus [4], this compound yielded an inhibition in vivo at 300 µmol/kg of 24.1%.

As for `COc1ccc2c(c1)c(CC(=O)N1CCCC1C(=O)NCCS)c(C)n2C(=O)c1ccc(Cl)cc1` (stereo unspecified), the result in series [1], in series [7] and in series [8] was inactive. The inhibition in vivo at 300 µmol/kg in the series with Rattus norvegicus [4] turned out to be 17%. Moreover, the Activity result is reported as “Non-toxic” with Rattus norvegicus [16] and 48.5% in the series with Rattus norvegicus [6]. Further, in the series with Rattus norvegicus [5], the Inhibition is 50.8%.
